Measured values published in ChEMBL document CHEMBL1208663, “Synthesis of 2-substituted-N-[4-(1-methyl-4,5-diphenyl-1H-imidazole-2-yl)phenyl]acetamide derivatives and evaluation of their anticancer activity” (Eur J Med Chem, 2010).
≈ marks a conversion by molar mass, not a printed value. Calls of active or inactive are those of the source. No cut-off for these calls is given here.

Tests used:
MCF7 [1] = experiment: Cytotoxicity against human MCF7 cells at 16 ug/ml after 24 hrs by MTT assay; assay type: functional
How it was run: (§1)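 MCF-7 cells grown in DMEM with 1 mM pyruvate, 10 µg/mL insulin, 10% FBS and penicillin/streptomycin at 37 °C, 5% CO2. Exposed 24 h to 0.64–80 µg/mL (DMSO stocks diluted in medium). MTT added, A540 measured. Percent viability relative to untreated cells; IC50 derived. Three experiments with four wells per concentration.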

MCF7 [2] = experiment: Cytotoxicity against human MCF7 cells at 1.6 ug/ml after 24 hrs by MTT assay; assay type: functional; how it was run: as §1
MCF7 [3] = experiment: Cytotoxicity against human MCF7 cells at 32 ug/ml after 24 hrs by MTT assay; assay type: functional; how it was run: as §1
HT-29 [4] = experiment: Cytotoxicity against human HT-29 cells after 24 hrs by MTT assay; assay type: functional, cell-based; details: HT-29, 24 h
How it was run: (§2)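 HT-29 cells grown in McCoy's 5A with 10% FBS and penicillin/streptomycin at 37 °C, 5% CO2. Treated 24 h with 0.64, 1.6, 6.4, 16, 32 or 80 µg/mL (DMSO stock diluted in medium). MTT added, absorbance read at 540 nm. Viability taken relative to untreated control (100%); IC50 calculated. Four wells per concentration, three repeat experiments.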

MCF7 [5] = experiment: Cytotoxicity against human MCF7 cells at 80 ug/ml after 24 hrs by MTT assay; assay type: functional; how it was run: as §1
HT-29 [6] = experiment: Cytotoxicity against human HT-29 cells at 16 ug/ml after 24 hrs by MTT assay; assay type: functional; how it was run: as §2
MCF7 [7] = experiment: Cytotoxicity against human MCF7 cells at 6.4 ug/ml after 24 hrs by MTT assay; assay type: functional; how it was run: as §1
MCF7 [8] = experiment: Cytotoxicity against human MCF7 cells after 24 hrs by MTT assay; assay type: functional, cell-based; details: MCF7, 24 h; how it was run: as §1
MCF7 [9] = experiment: Cytotoxicity against human MCF7 cells at 0.64 ug/ml after 24 hrs by MTT assay; assay type: functional; how it was run: as §1
HT-29 [10] = experiment: Cytotoxicity against human HT-29 cells at 32 ug/ml after 24 hrs by MTT assay; assay type: functional; how it was run: as §2
HT-29 [11] = experiment: Cytotoxicity against human HT-29 cells at 0.64 ug/ml after 24 hrs by MTT assay; assay type: functional; how it was run: as §2
HT-29 [12] = experiment: Cytotoxicity against human HT-29 cells at 6.4 ug/ml after 24 hrs by MTT assay; assay type: functional; how it was run: as §2
HT-29 [13] = experiment: Cytotoxicity against human HT-29 cells at 80 ug/ml after 24 hrs by MTT assay; assay type: functional; how it was run: as §2
HT-29 [14] = experiment: Cytotoxicity against human HT-29 cells at 1.6 ug/ml after 24 hrs by MTT assay; assay type: functional; how it was run: as §2
HT-29 [15] = experiment: Inhibition of DNA synthesis in human HT-29 cells after 48 hrs by BrdU incorporation assay; assay type: functional, cell-based
How it was run: (§3)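 HT-29 cells (McCoy's 5A, 10% FBS) seeded at 1 × 10^3 cells/mL. Exposed to three concentrations for 24 h and 48 h at 37 °C, with DMSO solvent control. BrdU label for 2 h, then fixation and anti-BrdU-POD for 90 min. Substrate colour read at 492 nm with blank subtracted. Triplicate wells, three experiments.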

HT-29 [16] = experiment: Inhibition of DNA synthesis in human HT-29 cells by BrdU incorporation assay; assay type: functional, cell-based; details: TDE = time-dependent effect; how it was run: as §3
HT-29 [17] = experiment: Induction of apoptosis in human HT-29 cells assessed as DNA fragmentation after 24 hrs by gel electrophoresis
MCF7 [18] = experiment: Inhibition of DNA synthesis in human MCF7 cells by BrdU incorporation assay; assay type: functional, cell-based; details: TDE = time-dependent effect
How it was run: (§4)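 MCF-7 cells (DMEM, pyruvate, insulin, 10% FBS) seeded at 1 × 10^3 cells/mL. Treated at three concentrations for 24 h or 48 h at 37 °C against DMSO control. Labelled with BrdU for 2 h, fixed, then anti-BrdU-POD for 90 min. Colorimetric substrate read at 492 nm after blank subtraction. Triplicate wells, repeated three times.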

MCF7 [19] = experiment: Inhibition of DNA synthesis in human MCF7 cells after 48 hrs by BrdU incorporation assay; assay type: functional, cell-based; how it was run: as §4

Row | SMILES | Activity (MCF7 [1]) [%] | Activity (MCF7 [2]) [%] | Activity (MCF7 [3]) [%] | IC50 (HT-29 [4]) [µg/mL] | Activity (MCF7 [5]) [%] | Activity (HT-29 [6]) [%] | Activity (MCF7 [7]) [%] | IC50 (MCF7 [8]) [µg/mL] | Activity (MCF7 [9]) [%] | Activity (HT-29 [10]) [%] | Activity (HT-29 [11]) [%] | Activity (HT-29 [12]) [%] | Activity (HT-29 [13]) [%] | Activity (HT-29 [14]) [%] | inhibition (HT-29 [15]) | inhibition (HT-29 [16]) | Activity (HT-29 [17]) | inhibition (MCF7 [18]) | inhibition (MCF7 [19])
1 | Cn1c(-c2ccc(NC(=O)CSc3nc4ccccc4s3)cc2)nc(-c2ccccc2)c1-c1ccccc1 | 50.3 | 2.1 | 59 | 18 (≈ 33.8 µM) | 76.6 | 47.2 | 27 | 15.8 (≈ 29.7 µM) | 0.9 | 66 | 9.8 | 36.8 | 82.7 | 15.3 |  |  |  |  | 
2 | CCN1CCN(CC(=O)Nc2ccc(-c3nc(-c4ccccc4)c(-c4ccccc4)n3C)cc2)CC1 | 32.8 | 14.6 | 38.6 | 75 (≈ 156 µM) | 46.3 | 28.4 | 16.4 | > 80 | 4.7 | 38.8 | 7.4 | 17.2 | 51.2 | 13.9 |  |  |  |  | 
3 | Cn1c(-c2ccc(NC(=O)CN3CCN(c4ccccc4)CC3)cc2)nc(-c2ccccc2)c1-c1ccccc1 | 59.6 | 21.3 | 63.6 | 8.6 (≈ 16.3 µM) | 72.5 | 55.4 | 37.7 | 10.7 (≈ 20.3 µM) | 12.1 | 60.5 | 17.3 | 46.5 | 63.7 | 26 |  |  |  |  | 
4 | Cn1ccnc1SCC(=O)Nc1ccc(-c2nc(-c3ccccc3)c(-c3ccccc3)n2C)cc1 | 32.4 | 17.5 | 43.4 | 47.5 (≈ 99 µM) | 64 | 36.5 | 27.2 | 46.5 (≈ 97 µM) | 10.3 | 41.1 | 13.6 | 30.7 | 69.4 | 23.8 |  |  |  |  | 
5 | CN1CCN(CC(=O)Nc2ccc(-c3nc(-c4ccccc4)c(-c4ccccc4)n3C)cc2)CC1 | 30.1 | 2.9 | 46.2 | 35.5 (≈ 76.2 µM) | 50.3 | 33.7 | 28.6 | 76.5 (≈ 164 µM) | 1.1 | 49.1 | 18.8 | 28.8 | 53.1 | 27.4 |  |  |  |  | 
6 | CN(C)CCN1CCN(CC(=O)Nc2ccc(-c3nc(-c4ccccc4)c(-c4ccccc4)n3C)cc2)CC1 | 19.4 | 1.9 | 25.8 | > 80 | 34.7 | 28.2 | 11.1 | > 80 | 1.2 | 29.8 | 3.1 | 12.2 | 45.4 | 8 |  |  |  |  | 
7 | Cn1c(-c2ccc(NC(=O)CSC3=NCCS3)cc2)nc(-c2ccccc2)c1-c1ccccc1 | 41.8 | 16.2 | 52.5 | 21 (≈ 43.3 µM) | 70 | 43.3 | 18.6 | 26.7 (≈ 55.1 µM) | 10.3 | 59.4 | 16.8 | 31 | 75.2 | 30.4 |  |  |  |  | 
8 | Cn1c(-c2ccc(NC(=O)CSc3nc4ccccc4o3)cc2)nc(-c2ccccc2)c1-c1ccccc1 | 56 | 27.4 | 71.5 | 11 (≈ 21.3 µM) | 76.3 | 56.2 | 42.3 | 11.2 (≈ 21.7 µM) | 18.7 | 79.3 | 24.8 | 44.9 | 81.5 | 41 | Dose-dependent effect | tde | inactive | tde | Dose-dependent effect
9 | Cn1c(-c2ccc(NC(=O)CCl)cc2)nc(-c2ccccc2)c1-c1ccccc1 | 15.2 | 4.3 | 42.8 | 28.7 (≈ 71.4 µM) | 70 | 23.7 | 14.2 | 42.6 (≈ 106 µM) | 3.4 | 53.2 | 7.2 | 15.1 | 76.1 | 14.4 |  |  |  |  | 
10 | Cn1c(-c2ccc(NC(=O)CN3CCN(Cc4ccccc4)CC3)cc2)nc(-c2ccccc2)c1-c1ccccc1 | 28.3 | 13.3 | 33.6 | 65.5 (≈ 121 µM) | 49.5 | 37 | 23.8 | > 80 | 7.2 | 40 | 15.5 | 26.8 | 54.5 | 26 |  |  |  |  | 
11 | Cn1cnnc1SCC(=O)Nc1ccc(-c2nc(-c3ccccc3)c(-c3ccccc3)n2C)cc1 | 61.2 | 42.8 | 89.2 | 10.7 (≈ 22.3 µM) | 89.3 | 59.1 | 59.2 | 3.2 (≈ 6.66 µM) | 33.1 | 86.1 | 32 | 43.1 | 88 | 40.8 | Dose-dependent effect | tde | Active | tde | Dose-dependent effect
12 | Cn1nnnc1SCC(=O)Nc1ccc(-c2nc(-c3ccccc3)c(-c3ccccc3)n2C)cc1 | 63.7 | 34.3 | 77.5 | 1.6 (≈ 3.32 µM) | 77.7 | 72.5 | 55.9 | 4.5 (≈ 9.34 µM) | 21.9 | 84 | 38 | 60.6 | 89 | 49.8 | Dose-dependent effect | tde | Active | tde | Dose-dependent effect
13 | Cc1nnc(SCC(=O)Nc2ccc(-c3nc(-c4ccccc4)c(-c4ccccc4)n3C)cc2)s1 | 74.9 | 37.5 | 83.4 | 2.7 (≈ 5.43 µM) | 85.2 | 83.3 | 67.8 | 3.2 (≈ 6.43 µM) | 35.1 | 87.1 | 34.8 | 73 | 90.5 | 39.9 | Dose-dependent effect | tde | Active | tde | Dose-dependent effect
14 | Cn1c(-c2ccc(NC(=O)CN3CCN(Cc4ccc(Cl)cc4)CC3)cc2)nc(-c2ccccc2)c1-c1ccccc1 | 46.2 | 11.8 | 52.8 | 12 (≈ 20.8 µM) | 52.9 | 52.9 | 33.4 | 21 (≈ 36.4 µM) | 4.8 | 55.6 | 11.3 | 41.5 | 60.7 | 16.4 |  |  |  |  | 
